From ChEMBL document CHEMBL1770101, “Synthesis, anti-inflammatory activity and COX-1/COX-2 inhibition of novel substituted cyclic imides. Part 1: Molecular docking study” (Eur J Med Chem, 2011)

Tests used:
Rattus norvegicus [1] = experiment: Antiinflammatory activity in Sprague-Dawley rat assessed as inhibition of carrageenan-induced paw edema at 100 mg/kg, ip after 1 hr by plethysmometer; format: functional; conditions: route intraperitoneal
In short: (§1)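 Male Sprague-Dawley rats (250 g), fasted at least 16 h with free access to water, six per group. Test compound given IP at 100 mg/kg as 1 mL suspension in 0.5% methyl cellulose.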

Rattus norvegicus [2] = experiment: Antiinflammatory activity in ip dosed Sprague-Dawley rat assessed as inhibition of carrageenan-induced paw edema after 2 hrs by plethysmometer; format: functional
In short: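 Male Sprague-Dawley rats (250 g), fasted at least 16 h with water available, six per group. Compounds dosed IP as 1 mL suspension in 0.5% methyl cellulose. Paw volume measured by water displacement plethysmometer before and after treatment. % inhibition = (1 − D/C) × 100 versus controls.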

Rattus norvegicus [3] = experiment: Antiinflammatory activity in Sprague-Dawley rat assessed as inhibition of carrageenan-induced paw edema at 100 mg/kg, ip after 2 hrs by plethysmometer; format: functional; conditions: route intraperitoneal; in short: as §1
[4] = target: T1, Prostaglandin G/H synthase 1 (Ovis aries, UniProt P05979); experiment: Inhibition of ovine COX1 after 5 mins by enzyme immunoassay
T1 sequence (P05979 whole entry): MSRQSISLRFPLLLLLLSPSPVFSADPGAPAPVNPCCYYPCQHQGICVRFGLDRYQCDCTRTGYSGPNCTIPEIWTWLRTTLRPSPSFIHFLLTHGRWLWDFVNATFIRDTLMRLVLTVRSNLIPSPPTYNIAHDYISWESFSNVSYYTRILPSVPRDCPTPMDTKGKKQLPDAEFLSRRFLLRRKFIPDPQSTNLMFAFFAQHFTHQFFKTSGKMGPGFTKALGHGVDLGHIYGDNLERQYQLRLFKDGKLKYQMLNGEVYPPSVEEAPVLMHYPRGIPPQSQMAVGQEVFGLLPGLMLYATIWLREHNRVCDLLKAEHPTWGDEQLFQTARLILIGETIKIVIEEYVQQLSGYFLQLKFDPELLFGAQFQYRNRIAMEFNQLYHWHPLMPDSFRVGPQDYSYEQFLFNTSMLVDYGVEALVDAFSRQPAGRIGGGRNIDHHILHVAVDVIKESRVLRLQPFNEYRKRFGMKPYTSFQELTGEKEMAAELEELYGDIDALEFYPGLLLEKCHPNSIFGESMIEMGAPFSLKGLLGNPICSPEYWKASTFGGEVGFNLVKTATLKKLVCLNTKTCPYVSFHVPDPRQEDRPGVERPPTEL

SMILES	inhibition in vivo at 100 mg/kg (Rattus norvegicus [1]) [%]	ED50 (Rattus norvegicus [2]) [mg/kg]	inhibition in vivo at 100 mg/kg (Rattus norvegicus [3]) [%]	IC50 [4] [µM]
O=C1c2cccc3cccc(c23)C(=O)N1c1cc(Cl)c(Cl)c(Cl)c1	79	115	88	> 100
COc1cc(N2C(=O)CCC2=O)cc(OC)c1OC	20		40	> 100
O=C1CCC(=O)N1c1cc(Cl)c(Cl)c(Cl)c1	30		33	> 100
COc1cc(N2C(=O)[C@H]3CC=CC[C@H]3C2=O)cc(OC)c1OC				> 100
O=C1[C@H]2CC=CC[C@H]2C(=O)N1c1cc(Cl)c(Cl)c(Cl)c1				> 100
COc1cc(N2C(=O)c3nccnc3C2=O)cc(OC)c1OC	72	123	84	> 100
O=C1c2nccnc2C(=O)N1c1cc(Cl)c(Cl)c(Cl)c1	47	175	73	> 100
COc1cc(N2C(=O)c3ccccc3C2=O)cc(OC)c1OC	43	185	67	> 100
O=C1c2ccccc2C(=O)N1c1cc(Cl)c(Cl)c(Cl)c1	49	172	70	> 100
COc1cc(N2C(=O)c3ccc([N+](=O)[O-])cc3C2=O)cc(OC)c1OC	87	105	94	40
O=C1c2ccc([N+](=O)[O-])cc2C(=O)N1c1cc(Cl)c(Cl)c(Cl)c1	79	122	79	36.1
COc1cc(N2C(=O)c3ccc(C)cc3C2=O)cc(OC)c1OC	84	107	94	> 100
Cc1ccc2c(c1)C(=O)N(c1cc(Cl)c(Cl)c(Cl)c1)C2=O	36	183	65	> 100
COc1cc(N2C(=O)c3ccc(C(C)(C)C)cc3C2=O)cc(OC)c1OC	60	146	89	> 100
CC(C)(C)c1ccc2c(c1)C(=O)N(c1cc(Cl)c(Cl)c(Cl)c1)C2=O	35	195	60	> 100
COc1cc(N2C(=O)c3cc(Cl)c(Cl)cc3C2=O)cc(OC)c1OC	59	186	80	> 100
O=C1c2cc(Cl)c(Cl)cc2C(=O)N1c1cc(Cl)c(Cl)c(Cl)c1	75	187	65	> 100
COc1cc(N2C(=O)c3c(Cl)c(Cl)c(Cl)c(Cl)c3C2=O)cc(OC)c1OC		212	53	> 100
O=C1c2c(Cl)c(Cl)c(Cl)c(Cl)c2C(=O)N1c1cc(Cl)c(Cl)c(Cl)c1	44	229	45	> 100
COc1cc(N2C(=O)c3c(Br)c(Br)c(Br)c(Br)c3C2=O)cc(OC)c1OC	42	213	55	> 100
O=C1c2c(Br)c(Br)c(Br)c(Br)c2C(=O)N1c1cc(Cl)c(Cl)c(Cl)c1				> 100
COc1cc(N2C(=O)c3cccc4cccc(c34)C2=O)cc(OC)c1OC	86	117	91	> 100
COc1cc(-n2c(=O)c3ccccc3c3ccccc3c2=O)cc(OC)c1OC	86	120	84	> 100
O=c1c2ccccc2c2ccccc2c(=O)n1-c1cc(Cl)c(Cl)c(Cl)c1	75	150	72	> 100
COc1cc(N2C(=O)C3C(C2=O)C2(Cl)C(Cl)=C(Cl)C3(Cl)C2(Cl)Cl)cc(OC)c1OC (stereo not drawn)	36		34	> 100
O=C1C2C(C(=O)N1c1cc(Cl)c(Cl)c(Cl)c1)C1(Cl)C(Cl)=C(Cl)C2(Cl)C1(Cl)Cl (stereo not drawn)	23		37	> 100
O=C(O)Cc1ccccc1Nc1c(Cl)cccc1Cl [DICLOFENAC]	88	114	89	
